As a reminder, the clearance is the rate of elimination divided by the concentration. The low end stands for a low capacity for elimination, the high end for a high capacity for elimination.

We go through one compound from article PMC3387347 (Investigational new drugs, 2012).

For one data set, the system named is Pgp. The conditions noted are these: cited from earlier work.
A short description of data set [1]: In vivo cassette dosing pharmacokinetic study in normal mice. Set-up: species or system mouse. The conditions noted are these: for AUCb: normal brain; for Kp / clearance / Vd: male, ICR, mouse, 5 mg/kg, normal mice; for Kp: brain, intravenous, Pb (brain partition coefficient, AUCb/AUCp); for clearance / Vd: plasma, iv; for clearance: CL (total systemic clearance); for Vd: Vd (apparent volume of distribution). Summed up:
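Adult male ICR mice each received a compound mixture in NMP:PEG300:water (1:4:5 by volume) as an IV bolus into a lateral tail vein. The dose was about 5 mg/kg per compound, with one compound at 1.67 mg/kg. Plasma and brain were collected at various times, stored at −80°C and quantified by LC/MS/MS. AUCb was derived by noncompartmental analysis.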

The conditions of data set [2]: mice; cited from earlier work.
Where [3] appears, read: cassette B, IV approximately 5 mg/kg.
The mark [4] stands for this setting: cassette C, IV approximately 5 mg/kg.

In the case of `COc1cc2ncnc(Nc3ccc(F)c(Cl)c3)c2cc1OCCCN1CCOCC1` [Gefitinib], the “concentration reported to inhibit Pgp” value in the data set on Pgp is 100 µM. In data set [1] (cassette A, IV approximately 5 mg/kg (ON271320 1.67 mg/kg)), this compound had an AUCb of 1968.6 ng·h/g. For the same compound, in data set [1] (setting [3]), the AUCb amounted to 2685.2 ng·h/g, the Kp worked out at 2.5, the clearance was 71.7 mL/min/kg and the Vd was determined as 9.9 L/kg. For the same compound, in data set [1] (setting [4]), the AUCb turned out to be 3491.2 ng·h/g, the Kp is 1.9, the clearance is 43.3 mL/min/kg and the Vd was found to be 8.9 L/kg. In addition, the “bound to plasma proteins” value in data set [2] was 95%.
